# Key:
# Assay type in all cases: functional, cell-based
# Conditions in all cases: HT-1080, light or radiation study
# HT-1080 [1] = assay: Inhibition of cell growth after irradiation at UVA dose of 6.5 J/cmE-2 in HT1080 human fibrosarcoma cell line
# Outline: (§1)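 HT-1080 cells from exponential culture seeded at 5×10⁴ cells/mL in DMEM with 10% FBS and penicillin/streptomycin, and allowed to adhere 18 h. Drug was dissolved in DMSO, diluted in HBSS pH 7.2 and incubated 30 min at 37 °C, 5% CO2. Cells were irradiated with lamps emitting mainly at 365 nm, then given medium for 72 h. Read-out was MTT versus untreated controls, with IC50 by linear regression from three experiments.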
# HT-1080 [2] = assay: Inhibition of cell growth after irradiation at UVA dose of 2.6 J/cmE-2 in HT1080 human fibrosarcoma cell line; outline: as §1
# HT-1080 [3] = assay: Inhibition of cell growth after irradiation at UVA dose of 3.2 J/cmE-2 in HT1080 human fibrosarcoma cell line; outline: as §1
IC50 (HT-1080 [1]) [µM],IC50 (HT-1080 [2]) [µM],IC50 (HT-1080 [3]) [µM],Compound
11.1,> 20,13.1,Cc1cc2c(n1-c1ccccc1)CCc1cc(C#N)c(O)nc1-2
> 20,> 20,> 20,Cc1cc2c(n1C)CCc1cc(C(=O)c3ccccc3)c(O)nc1-2
0.4,3.6,2.3,Cc1cc2c(n1-c1ccccc1)CCc1cc(S(=O)(=O)c3ccccc3)c(O)nc1-2
1.9,14.7,9,Cc1cc2c(n1Cc1ccccc1)CCc1cc(C(=O)c3ccccc3)c(O)nc1-2
1.8,> 20,15.1,Cc1cc2c(n1Cc1ccccc1)CCc1cc(S(=O)(=O)c3ccccc3)c(O)nc1-2
16.4,> 20,> 20,Cc1cc2c(n1C)CCc1cc(S(=O)(=O)c3ccccc3)c(O)nc1-2
1.7,6.6,4.6,Cc1cc2c(n1-c1ccccc1)CCc1cc(C(=O)c3ccccc3)c(O)nc1-2
1.5,7.8,2.1,COc1c2occc2cc2ccc(=O)oc12 [METHOXSALEN]

Compound,IC50 (HT-1080 [1]) [µM],IC50 (HT-1080 [2]) [µM],IC50 (HT-1080 [3]) [µM]
COc1c2ccoc2cc2oc(=O)ccc12 [BERGAPTEN],0.9,8.5,1.8
O=c1ccc2ccc3occc3c2o1 [ANGELICIN],2.5,15.7,2.6

# — ChEMBL document CHEMBL1136172, “Pyrrolo[2,3-h]quinolinones: synthesis and photochemotherapic activity” (Bioorg Med Chem Lett, 2003)
